These results are taken from ChEMBL document CHEMBL1121477, “Noval antitumor nitrosoureas and related compounds and their reactions with DNA” (1980).

A short description of assay [1]: Percent ability of compound to produce DNA interstrand cross-links was determined by the ethidium fluorescence assay at 6 hr and compared with antileukemic property. It counts as functional. On the set-up: concentration or dose not given beside the values. The procedure, abridged:
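λ-DNA (1.0 A260 unit) was incubated with 5 mM compound in 50 mM potassium phosphate pH 7.2 at 37 °C. Aliquots went into 20 mM potassium phosphate pH 11.8, 0.4 mM EDTA and 0.5 µg/mL ethidium, were heated at 96 °C for 3 min and rapidly cooled. Fluorescence relative to control ×100 gives % DNA molecules with ≥1 interstrand cross-link; accuracy about ±2%.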

In assay [2] the test system is L1210. Description: Antitumor activity against lymphoid leukemia L1210 cell implanted in mice was measured by %T/C at a dosage of 200 mg/kg. It counts as functional, Mus musculus. A digest of the protocol: (§1)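 L1210 leukemia cells (10^5) implanted intraperitoneally in mice on day 0. Compounds were suspended in saline plus Tween 80 and injected intraperitoneally within 5 min of preparation, following Cancer Chemotherapy National Service Center specifications; dose is given per day. Read-outs were weight change from day 0 to 5 (treated vs control), survivors on day 5, mean survival time treated/control, and %T/C.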

The test system of assay [3] is L1210. Description: Antitumor activity against lymphoid leukemia L1210 cell implanted in mice was measured by wt.change of treated mice minus wt. change of control mice at 200 mg/kg from day 0-5 (-1.1/1.4). It counts as functional, Mus musculus. A digest of the protocol: as §1
Assay [4] relates to L1210. Description: Antitumor activity against lymphoid leukemia L1210 cell implanted in mice was measured by mean survival of mice expressed as treated/control at a dosage of 200 mg/kg (16.4/16.9). In kind it is functional, Mus musculus. A digest of the protocol:
as §1

Assay [5] concerns L1210. Description: Antitumor activity against lymphoid leukemia L1210 cell implanted in mice was measured by number of survivors on day 5 at a dosage of 200 mg/kg (6/6). It counts as functional, Mus musculus. The procedure, abridged: as §1
Assay [6] can be described thus: Compound was evaluated for its ability to exhibit alkylating property toward DNA at 5 mM in 180 min. In kind it is functional. A digest of the protocol: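 Alkylation was measured with PM2 covalently closed circular DNA (1.2 A280 units, 90% CCC) and 5 mM agent in 200 µL at 37 °C. Aliquots were taken into 20 mM potassium phosphate pH 11.8, 0.4 mM EDTA and 0.5 µg/mL ethidium, heated at 96 °C for 4 min, then rapidly cooled. Fluorescence loss relative to control gives the extent of alkylation.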

Assay [7] deals with L1210. Description: Antitumor activity against lymphoid leukemia L1210 cell implanted in mice was measured by %T/C at a dosage of 1.3 mg/kg. It counts as functional, Mus musculus.
The test system of assay [8] is L1210. Description: Antitumor activity against lymphoid leukemia L1210 cell implanted in mice was measured by number of survivors on day 5 at a dosage of 1.3 mg/kg (6/6). It counts as functional, Mus musculus.
Assay [9] concerns L1210. The experiment in a line: Antitumor activity against lymphoid leukemia L1210 cell implanted in mice was measured by mean survival of mice expressed as treated/control at a dosage of 1.3 mg/kg (25.3/9.6). It counts as functional, Mus musculus.
Assay [10] has as its system L1210. Description: Antitumor activity against lymphoid leukemia L1210 cell implanted in mice was measured by wt.change of treated mice minus wt. change of control mice at 1.3 mg/kg from day 0-5 (-2.9/0.3). It counts as functional, Mus musculus.
The test system of assay [11] is L1210. Description: Antitumor activity against lymphoid leukemia L1210 cell implanted in mice was measured by %T/C at a dosage of 1 mg/kg. In kind it is functional, Mus musculus.
Assay [12] concerns L1210. The experiment in a line: Antitumor activity against lymphoid leukemia L1210 cell implanted in mice was measured by mean survival of mice expressed as treated/control at a dosage of 1 mg/kg (12.3/10.5). In kind it is functional, Mus musculus.
In assay [13] the test system is L1210. Description: Antitumor activity against lymphoid leukemia L1210 cell implanted in mice was measured by %T/C on a 1-9 day schedule. In kind it is functional, Mus musculus.
The subject of assay [14] is Mus musculus. Description: Antitumor activity against lymphoid leukemia L1210 cell implanted in mice was measured by wt.change of treated mice minus wt. change of control mice at 0.9 mg/kg from day 0-5 (-1.4/0.4). In kind it is functional.
For assay [15], the system named is Mus musculus. The experiment in a line: Antitumor activity against lymphoid leukemia L1210 cell implanted in mice was measured by number of survivors on day 5 at a dosage of 0.9 mg/kg (6/6). In kind it is functional.
Assay [16] has as its system Mus musculus. Description: Antitumor activity against lymphoid leukemia L1210 cell implanted in mice was measured by mean survival of mice expressed as treated/control at a dosage of 0.9 mg/kg (15.6/11.1). In kind it is functional.
Assay [17] concerns Mus musculus. The experiment in a line: Antitumor activity against lymphoid leukemia L1210 cell implanted in mice was measured by %T/C at a dosage of 0.9 mg/kg. It counts as functional.
For assay [18], the system named is L1210. Description: Antitumor activity against lymphoid leukemia L1210 cell implanted in mice was measured by %T/C at a dosage of 100 mg/kg. It counts as functional, Mus musculus. The procedure, abridged: as §1
The test system of assay [19] is L1210. The experiment in a line: Antitumor activity against lymphoid leukemia L1210 cell implanted in mice was measured by number of survivors on day 5 at a dosage of 100 mg/kg (6/6). In kind it is functional, Mus musculus. The procedure, abridged:
as §1

For assay [20], the system named is L1210. Description: Antitumor activity against lymphoid leukemia L1210 cell implanted in mice was measured by mean survival of mice expressed as treated/control at a dosage of 100 mg/kg (15.4/9.7). In kind it is functional, Mus musculus. The procedure, abridged:
as §1

In assay [21] the test system is L1210. Description: Antitumor activity against lymphoid leukemia L1210 cell implanted in mice was measured by wt.change of treated mice minus wt. change of control mice at 100 mg/kg from day 0-5 (-2.2/1.4). In kind it is functional, Mus musculus. A digest of the protocol:
as §1

In assay [22] the test system is L1210. The experiment in a line: Antitumor activity against lymphoid leukemia L1210 cell implanted in mice was measured by wt.change of treated mice minus wt. change of control mice at 200 mg/kg from day 0-5 (-4.4/1.4). It counts as functional, Mus musculus. A digest of the protocol:
as §1

Assay [23] has as its system L1210. Description: Antitumor activity against lymphoid leukemia L1210 cell implanted in mice was measured by mean survival of mice expressed as treated/control at a dosage of 200 mg/kg (14.9/9.8). It counts as functional, Mus musculus. The procedure, abridged:
as §1

The structures appear in SMILES notation. Values joined by “and” are separate entries in the source; they are usually repeats but may differ in a detail not shown here. Equal entries are not always repeated.

On to `CC(=O)N(CCCl)N=O`, for which the Activity in assay [1] was found to be 44%.
Broadly, the T/C is the result in the treated group divided by that in the control group, in per cent. With `O=NN(CCSCCO)C(=O)NC1CCCCC1`, in the assay with L1210 [2], the T/C amounted to 110%. The molecule also came in with a Change in weight in the assay on L1210 [3] of -1.1 g. In addition, the Mean survival in the assay on L1210 [4] was 16.4 time day-1. This molecule registered a Survivals in the assay with L1210 [5] of 6. Besides, in assay [1], the Activity was determined as 0%. Moreover, in [6], the Alkylation stood at 96%.
With `NC(=O)N(CCCl)N=O`, the T/C with L1210 [7] amounted to 263%. In addition, the Survivals with L1210 [8] worked out at 6. The Mean survival in the assay on L1210 [9] came out at 25.3 time day-1. The Change in weight in the assay on L1210 [10] is -2.9 g. The molecule further registered an Activity in assay [1] of 37%. This molecule also yielded an Alkylation in [6] of 70%.
In turn, `Cc1ccc(S(=O)(=O)N(CCCl)N=O)cc1` displayed a T/C with L1210 [11] of 117%. The same molecule returned a Mean survival with L1210 [12] of 12.3 time day-1. The same molecule registered an Activity in [1] of 0%.
The molecule `O=NN(CCCl)C(=O)OCCCSSCCCOC(=O)N(CCCl)N=O` had a T/C in the assay with L1210 [13] of 136%. In addition, in [1], the Activity was 8% and 25% and 21%.
For the molecule `CCN(N=O)C(N)=O`, in assay [6], the Alkylation amounted to 53%.
`CCOC(=O)N(CCCl)N=O`: the Change in weight with Mus musculus [14] is -1.4 g. This molecule also had a Survivals in the assay with Mus musculus [15] of 6. The Mean survival with Mus musculus [16] stood at 15.6 time day-1. In the assay on Mus musculus [17], this molecule came in with a T/C of 140%. For the same molecule, the Activity in assay [1] is 12% and 24% and 28%.
In turn, `O=S(=O)(OCCCl)C(F)(F)F` registered an Alkylation in [6] of 40%.
The same measure, in the same setting: in the case of `Cc1ccc(S(=O)(=O)OCCCl)cc1` it was 0%.
In turn, `O=NN(CC[S+]([O-])CCCl)C(=O)NC1CCCCC1` (stereo not given) displayed a T/C in the assay on L1210 [18] of 159%. In the assay with L1210 [19], the Survivals is listed as 6. For the same molecule, the Mean survival with L1210 [20] came out at 15.4 time day-1. Besides, the Change in weight in the assay on L1210 [21] is -2.2 g. The molecule also came in with an Activity in assay [1] of 0%. Further, in assay [6], the Alkylation turned out to be 84%.
For `O=[N+]([O-])c1ccc(S(=O)(=O)OCCCl)cc1`, in assay [6], the Alkylation came out at 0%.
Molecule `CS(=O)(=O)OCCCl` had an Alkylation in assay [6] of 0%.
`O=NN(CCOCCCl)C(=O)NC1CCCCC1` returned a T/C with L1210 [2] of 152%. Also, in the assay on L1210 [22], the Change in weight was -4.4 g. In the assay on L1210 [23], this molecule displayed a Mean survival of 14.9 time day-1. Also, the Survivals in the assay with L1210 [5] was found to be 6. In addition, the Activity in assay [1] amounted to 0%. For the same molecule, in [6], the Alkylation came out at 66%.
